Results from ChEMBL document CHEMBL4765256, “Structural features and functional activities of benzimidazoles as NOD2 antagonists” (Eur J Med Chem, 2020).
The source made the active and inactive calls. The rule behind the calls is not given here.

Columns and labels:
THP-1 [1] = assay: Antagonist activity at NOD in human THP-1 cells assessed as increase in IL-8 secretion at 20 uM; format: cell-based
Method in brief: (§1)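 THP-1 cells at 10^6 cells/mL in RPMI 1640 with 10% heat-inactivated FCS, passages 3–12, exposed to 20 µM compound alone (no NOD agonist). IL-8 and TNF-α in cell-free supernatants measured by sandwich ELISA, reported in pg/mL. Detection limits were 15.6 pg/mL for IL-8 and 4 pg/mL for TNF-α. DMSO vehicle control, not above 0.2% final.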

HEK293 [2] = assay: Cytotoxicity against human HEK293 cells expressing human NOD1 assessed as reduction in metabolic activity at 20 uM incubated for 18 hrs by MTS assay; format: ADME, cell-based; details: hek293, 18 h
Method in brief: (§2)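 HEK-Blue NOD1 or NOD2 cells seeded at 1 × 10^4 cells/well in triplicate. Treated 18 h with 20 µM compound or 0.1% DMSO vehicle. Metabolic activity read by MTS (CellTiter 96 AQueous One) and expressed relative to vehicle control. Mean ± SD of three biological replicates.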

HEK293 [3] = assay: Cytotoxicity against human HEK293 cells expressing human NOD2 assessed as reduction in metabolic activity at 20 uM incubated for 18 hrs by MTS assay; format: ADME, cell-based; details: hek293, 18 h; method in brief: as §2
[4] = molecular target: T1, Nucleotide-binding oligomerization domain-containing protein 1 (Homo sapiens) (UniProt Q9Y239); assay: Antagonist activity at human NOD1 expressed in HEK293 cells assessed as reduction in C12-iE-DAP-induced NF-kappaB activation at 10 uM preincubated for 1 hr followed by C12-iE-DAP stimulation and measured after 18 hrs by SEAP reporter gene based spectrophotometric analysis; format: cell-based; details: filed as antagonist, time 19.0 hrs
T1 sequence (whole entry): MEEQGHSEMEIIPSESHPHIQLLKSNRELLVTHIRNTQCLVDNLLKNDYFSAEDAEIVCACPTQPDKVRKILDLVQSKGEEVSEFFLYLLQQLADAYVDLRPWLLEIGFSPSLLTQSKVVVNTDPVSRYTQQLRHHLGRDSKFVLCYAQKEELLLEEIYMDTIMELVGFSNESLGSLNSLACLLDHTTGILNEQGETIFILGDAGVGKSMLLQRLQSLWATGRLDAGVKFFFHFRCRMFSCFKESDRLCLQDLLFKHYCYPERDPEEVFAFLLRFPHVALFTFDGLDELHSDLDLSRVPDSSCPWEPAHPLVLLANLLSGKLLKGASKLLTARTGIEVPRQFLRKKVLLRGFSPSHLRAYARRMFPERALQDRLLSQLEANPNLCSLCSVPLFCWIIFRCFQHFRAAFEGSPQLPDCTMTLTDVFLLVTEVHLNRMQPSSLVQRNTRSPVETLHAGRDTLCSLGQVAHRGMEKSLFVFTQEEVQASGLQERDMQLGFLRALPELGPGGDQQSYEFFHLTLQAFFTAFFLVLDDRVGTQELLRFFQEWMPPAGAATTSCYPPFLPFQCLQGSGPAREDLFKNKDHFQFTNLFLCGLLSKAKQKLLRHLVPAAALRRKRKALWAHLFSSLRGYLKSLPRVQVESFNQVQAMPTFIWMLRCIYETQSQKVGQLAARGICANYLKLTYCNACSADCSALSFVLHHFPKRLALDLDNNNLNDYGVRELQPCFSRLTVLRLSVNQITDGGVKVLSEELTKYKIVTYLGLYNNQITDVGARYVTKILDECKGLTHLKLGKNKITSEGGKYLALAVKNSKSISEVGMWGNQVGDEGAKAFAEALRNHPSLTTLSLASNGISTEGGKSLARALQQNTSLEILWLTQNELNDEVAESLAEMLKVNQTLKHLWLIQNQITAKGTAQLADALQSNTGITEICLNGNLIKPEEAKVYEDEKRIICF
Method in brief: (§3)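 HEK-Blue NOD1 or NOD2 reporter cells (5 × 10^5 cells/mL, passages 7–12) pre-treated 1 h with 10 µM compound. Then 100 nM C12-iE-DAP (NOD1) or 2 µM MDP (NOD2) for 18 h at 37 °C, 5% CO2. Secreted SEAP read at 620 nm. DMSO ≤0.1% vehicle control. Duplicates, three biological replicates.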

[5] = molecular target: T2, Nucleotide-binding oligomerization domain-containing protein 2 (Homo sapiens, UniProt Q9HC29); assay: Antagonist activity at human NOD2 expressed in HEK293 cells assessed as reduction in MDP-induced NF-kappaB activation at 10 uM preincubated for 1 hr followed by MDP stimulation and measured after 18 hrs by SEAP reporter gene based spectrophotometric analysis; format: cell-based; details: filed as antagonist, time 19.0 hrs; method in brief: as §3
[6] = molecular target: T3, Nucleotide-binding oligomerization domain-containing protein 1 (Homo sapiens, UniProt Q9Y239); assay: Antagonist activity at human NOD1 expressed in HEK293 cells assessed as reduction in C12-iE-DAP-induced NF-kappaB activation preincubated for 1 hr followed by C12-iE-DAP stimulation and measured after 18 hrs by SEAP reporter gene based spectrophotometric analysis; format: cell-based
T3 sequence (Q9Y239 whole entry): T1 sequence (whole entry)

[7] = molecular target: T2, Nucleotide-binding oligomerization domain-containing protein 2; assay: Antagonist activity at human NOD2 expressed in HEK293 cells assessed as reduction in MDP-induced NF-kappaB activation preincubated for 1 hr followed by MDP stimulation and measured after 18 hrs by SEAP reporter gene based spectrophotometric analysis; format: cell-based; details: read-out: IC50
Method in brief: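 Dose–response in HEK-Blue NOD2 and NOD1 cells (5 × 10^5 cells/mL): 1 h pre-treatment with 0.3125–20 µM antagonist, then 2 µM MDP or 100 nM C12-iE-DAP respectively, 18 h incubation. SEAP absorbance read at 620 nm. IC50 fitted by non-linear regression. Duplicates, three biological replicates, DMSO ≤0.1%.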

THP-1 [8] = assay: Antagonist activity at NOD in human THP-1 cells assessed as increase in TNF-alpha secretion at 20 uM; format: cell-based; method in brief: as §1
THP-1 [9] = assay: Cytotoxicity against human THP-1 cells assessed as […] dehydrogenase leakage at 20 uM incubated for 18 hrs; format: cell-based; details: thp-1, 18 h
Method in brief: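 THP-1 cells treated 18 h with compound at up to 20 µM. Lactate dehydrogenase released into cell-free supernatant measured with a colorimetric kit, results given as OD.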

[10] = molecular target: T1, Nucleotide-binding oligomerization domain-containing protein 1 (Homo sapiens); assay: Antagonist activity at NOD1 in human THP-1 cells assessed as reduction in C12-iE-DAP-induced IL-8 secretion at 20 uM preincubated for 1 hr followed by C12-iE-DAP stimulation and measured after 20 hrs by ELISA; format: cell-based; details: filed as antagonist, time 21.0 hrs
Method in brief: (§4)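 THP-1 cells at 10^6 cells/mL in 24-well cultures, passages 3–12. Pre-treated 1 h with 20 µM compound, then 10 µM MDP (NOD2) or 10 µM C12-iE-DAP (NOD1) added, 20 h at 37 °C, 5% CO2. Triplicate wells, DMSO ≤0.2% as vehicle control. Supernatant IL-8 by sandwich ELISA, detection limit 15.6 pg/mL. Mean ± SD of duplicates from three independent experiments, Dunnett test.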

[11] = molecular target: T2, Nucleotide-binding oligomerization domain-containing protein 2; assay: Antagonist activity at NOD2 in human THP-1 cells assessed as reduction in MDP-induced IL-8 secretion at 20 uM preincubated for 1 hr followed by MDP stimulation and measured after 20 hrs by ELISA; format: cell-based; details: filed as antagonist, time 21.0 hrs; method in brief: as §4
THP-1 [12] = assay: Antagonist activity at NOD1/TLR4 in human THP-1 cells assessed as reduction in C12-iE-DAP/LPS-induced TNF-alpha secretion at 20 uM preincubated for 1 hr followed by C12-iE-DAP/LPS stimulation and measured after 20 hrs by ELISA; format: cell-based; details: time 21.0 hrs
Method in brief: (§5)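 Synergy setting in THP-1 cells: 1 h pre-treatment with 20 µM compound, then 10 µM MDP or C12-iE-DAP plus 1 ng/mL E. coli O127:B8 LPS for 20 h. Supernatant TNF-α by sandwich ELISA, detection limit 4 pg/mL. DMSO vehicle ≤0.2%. Duplicates from three independent experiments, mean ± SD, Dunnett test against agonist+LPS-treated cells.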

THP-1 [13] = assay: Antagonist activity at NOD2/TLR4 in human THP-1 cells assessed as reduction in MDP/LPS-induced TNF-alpha secretion at 20 uM preincubated for 1 hr followed by MDP/LPS stimulation and measured after 20 hrs by ELISA; format: cell-based; details: filed as antagonist, time 21.0 hrs; method in brief: as §5
[14] = molecular target: T2, Nucleotide-binding oligomerization domain-containing protein 2; assay: Antagonist activity at NOD2 in human PBMC assessed as reduction in MDP-induced IL-6 secretion at 20 uM preincubated for 1 hr followed by MDP stimulation and measured after 18 hrs by flow cytometric analysis; format: tissue-based; details: filed as antagonist, time 19.0 hrs
Method in brief: (§6)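 Human PBMCs from healthy donors, Ficoll density-gradient isolated, 1 × 10^6 cells in RPMI 1640 with 10% heat-inactivated FBS. Pre-treated 1 h with 20 µM compound, then 2 µM MDP. Supernatants taken at 18 h and stored at −80 °C. Cytokines quantified by flow cytometric bead array (Th1/Th2 panel) against recombinant standards, in pg/mL. Mean ± SD from two representative experiments.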

[15] = molecular target: T2, Nucleotide-binding oligomerization domain-containing protein 2; assay: Antagonist activity at NOD2 in human PBMC assessed as reduction in MDP-induced IL-10 secretion at 20 uM preincubated for 1 hr followed by MDP stimulation and measured after 18 hrs by flow cytometric analysis; format: tissue-based; details: filed as antagonist, time 19.0 hrs; method in brief: as §6
[16] = molecular target: T2, Nucleotide-binding oligomerization domain-containing protein 2; assay: Antagonist activity at NOD2 in human PBMC assessed as reduction in MDP-induced TNF-alpha secretion at 20 uM preincubated for 1 hr followed by MDP stimulation and measured after 18 hrs by flow cytometric analysis; format: tissue-based; details: filed as antagonist, time 19.0 hrs; method in brief: as §6

T2 sequence (Q9HC29 whole entry, the tested form may be a part): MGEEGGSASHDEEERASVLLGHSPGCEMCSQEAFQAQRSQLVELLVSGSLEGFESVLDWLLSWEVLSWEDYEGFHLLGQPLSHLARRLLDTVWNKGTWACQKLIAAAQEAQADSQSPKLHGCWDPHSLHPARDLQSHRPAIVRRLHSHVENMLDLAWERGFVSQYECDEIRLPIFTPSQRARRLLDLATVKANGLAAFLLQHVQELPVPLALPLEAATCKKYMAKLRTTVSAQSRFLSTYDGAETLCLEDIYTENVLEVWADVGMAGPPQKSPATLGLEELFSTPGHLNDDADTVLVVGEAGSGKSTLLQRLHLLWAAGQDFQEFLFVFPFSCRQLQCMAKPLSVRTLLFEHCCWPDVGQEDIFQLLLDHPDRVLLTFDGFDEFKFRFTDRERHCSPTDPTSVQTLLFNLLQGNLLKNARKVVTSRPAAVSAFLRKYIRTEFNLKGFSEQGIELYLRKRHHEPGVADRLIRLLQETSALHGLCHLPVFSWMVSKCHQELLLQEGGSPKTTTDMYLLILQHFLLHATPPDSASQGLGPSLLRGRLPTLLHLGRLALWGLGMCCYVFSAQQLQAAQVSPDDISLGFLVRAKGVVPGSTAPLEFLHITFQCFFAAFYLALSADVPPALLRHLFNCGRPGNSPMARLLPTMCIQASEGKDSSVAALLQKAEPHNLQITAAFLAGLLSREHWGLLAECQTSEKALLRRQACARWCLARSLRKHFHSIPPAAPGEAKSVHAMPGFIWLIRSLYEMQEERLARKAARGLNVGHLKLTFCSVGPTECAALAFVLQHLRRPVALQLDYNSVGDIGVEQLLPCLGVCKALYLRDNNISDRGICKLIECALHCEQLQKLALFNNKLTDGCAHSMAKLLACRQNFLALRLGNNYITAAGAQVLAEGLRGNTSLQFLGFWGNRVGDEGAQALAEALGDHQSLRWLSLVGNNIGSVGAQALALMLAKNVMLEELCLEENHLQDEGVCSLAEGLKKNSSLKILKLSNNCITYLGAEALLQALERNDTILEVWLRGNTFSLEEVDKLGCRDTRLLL

Structure (SMILES): O=C(Cn1c(CCNS(=O)(=O)c2ccccc2)nc2ccccc21)Nc1ccc2c(c1)CCC2
- Activity (THP-1 [1]): inactive
- Activity (HEK293 [2]): Non-Toxic
- Activity (HEK293 [3]): Non-Toxic
- Activity [4]: Active
- Activity [5]: Active
- IC50 [6]: 28.2 µM
- IC50 [7]: 5.23 µM
- Activity (THP-1 [8]): inactive
- Activity (THP-1 [9]): Non-Toxic
- Activity [10]: Active
- Activity [11]: Active
- Activity (THP-1 [12]): inactive
- Activity (THP-1 [13]): Active
- Activity [14]: Active
- Activity [15]: Active
- Activity [16]: Active
